# E-selectin induc: E-selectin induction on HUVECs. P16581. HUVEC E-selectin immunofluorescence imaging; normalized: neutral wells 0, TNF-alpha wells 100. activation, % at 7.58 µM. 260,000 compounds, 0.37% hits. AID 686992;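 active means mean E-selectin-positive cell signal at least 10% of the positive control, reached in at least 60% of replicates, without over 20% cell loss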
#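 Test system: HUVEC; input: 3,000 HUVEC/well; measured by: immunofluorescence imaging; read-out: % PE-positive cells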
# S100A4 MyoIIA: blocks human S100A4 binding to myosin IIA peptide | 360,000 compounds, 0.14% hits | AID 652163 | P26447 | inhibition, % at 10.7 µM | S100A4/TAMRA-MyoIIA peptide fluorescence polarization;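 active means mean inhibition of at least 70% across replicates, with every replicate also reaching that level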
# Target sequence (P26447 whole entry, looked up): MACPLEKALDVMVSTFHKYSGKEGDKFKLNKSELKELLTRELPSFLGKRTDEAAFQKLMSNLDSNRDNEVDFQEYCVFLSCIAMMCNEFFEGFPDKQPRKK
#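 Material: S100A4 monomer protein / Buffer or medium: 50 mM HEPES pH 7.2, 10 mM CaCl2, 100 mM KCl / Times: 5 min incubation before reading / Benchmarks: neutral control DMSO, positive control TFP / Reagent: labelled myosin peptide probe, 5 nM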
# SIRT5 inh: sirtuin-5 (human) deacylase inhibition | Q9NXA8 | Purified SirT5, succinyl-peptide AMC, trypsin-coupled fluorescence | inhibition, % at 15 µM | 330,000 compounds, 1.1% hits | AID 652115; in the data active means inhibition above about 15%
# Target sequence (Q9NXA8 whole entry, looked up): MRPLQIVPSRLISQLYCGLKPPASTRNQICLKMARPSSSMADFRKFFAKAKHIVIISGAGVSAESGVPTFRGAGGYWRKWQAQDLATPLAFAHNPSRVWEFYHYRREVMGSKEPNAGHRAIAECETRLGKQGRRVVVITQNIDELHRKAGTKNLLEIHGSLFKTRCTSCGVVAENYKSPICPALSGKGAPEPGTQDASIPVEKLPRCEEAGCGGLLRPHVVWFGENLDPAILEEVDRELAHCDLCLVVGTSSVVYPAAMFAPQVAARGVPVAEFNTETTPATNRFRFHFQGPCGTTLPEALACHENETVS
# FGF22 binding: shifts melting point of recombinant human FGF22 | Q9HCT0 | recombinant FGF22 thermal shift, SYPRO orange fluorescence; percent of sucrose octasulfate shift, DMSO zero | activity (Tm shift, normalised), % at 9.99 µM | 340,000 compounds, 1.5% hits;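 active means mean Tm shift, scaled 0 neutral to 100 positive control, at about 1.3% or above, every replicate too, limit read from the data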
# Target sequence (Q9HCT0 whole entry, looked up): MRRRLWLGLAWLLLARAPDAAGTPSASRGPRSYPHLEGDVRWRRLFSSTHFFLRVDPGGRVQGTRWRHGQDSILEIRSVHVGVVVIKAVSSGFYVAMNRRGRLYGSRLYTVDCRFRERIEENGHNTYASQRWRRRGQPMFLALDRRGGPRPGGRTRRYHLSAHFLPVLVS
# miR-122 sensor: blocks miR-122 activity in Huh7 sensor cells; Huh7 miR-122 Renilla luciferase sensor, 48 h; neutral wells = 0, positive control = 100; activation (reporter increase), % at 12.5 µM; 340,000 compounds, 0.3% hits; AID 602342;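 active means mean replicate activation score at least 90 and every replicate individually at or above 90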;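 further: higher luciferase means less miR-122 activity so hits act as miR-122 inhibitors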
# Hits are given with their value; . = inactive; / = not tested or not shown; ! = repeats disagree. A selection: hits, their analogues and other compounds. The true share with any hit is near 2.5%.
SMILES,E-selectin induc,S100A4 MyoIIA,SIRT5 inh,FGF22 binding,miR-122 sensor
CC1(C)C2CC=C(/C=N/NC(=O)c3ccccc3Br)C1C2 (centres undefined),.,.,.,43.4,/
CC(C(=O)Nc1ccc(S(=O)(=O)N2CCOCC2)cc1)N1CCN(c2ccccn2)CC1 (centres undefined),.,.,29,.,/
CN1CCN(C(=O)C[C@H]2CC[C@H]3[C@@H](COC[C@@H](O)CN3Cc3cccc(F)c3)O2)CC1,.,.,.,43.2!,.
Cc1ccc(OCc2nc(-c3ccccn3)no2)cc1,/,.,16.4,.,.
C[C@H]1CN([C@@H](C)CO)C(=O)c2cc(NC(=O)Cn3cnnn3)ccc2O[C@@H]1CN(C)S(=O)(=O)c1cn(C)cn1,.,.,.,.,.
COc1ccccc1-c1ccc2c(c1)O[C@@H](CN(C)S(=O)(=O)c1ccc(F)cc1)[C@@H](C)CN([C@@H](C)CO)S2(=O)=O,.,.,23,.,.
Cc1noc(C)c1NC(=O)N(C)C[C@@H]1Oc2c(NS(=O)(=O)c3cn(C)cn3)cccc2C(=O)N([C@@H](C)CO)C[C@H]1C,.,.,.,.,.
CCS(=O)(=O)N1CCCCN2[C@H](C1)[C@@H](c1ccc(-c3ccc(C(=O)N(C)C)cc3)cc1)[C@@H]2CO,.,/,.,.,.
CN(C)/C=C/c1oc2ccc(O)cc2c1[N+](=O)[O-],/,.,23.6,.,/
C[C@@H]1CN([C@@H](C)CO)C(=O)c2cc(NC(=O)Nc3ccccc3)ccc2O[C@@H]1CN(C)C(=O)Nc1ccc(C(F)(F)F)cc1,50.6,.,.,.,.
CN(Cc1cc(=O)n2ccsc2n1)c1ccccc1,/,.,.,44,/
C[C@@H]1CN([C@@H](C)CO)C(=O)Cc2cc(NC(=O)c3ccncc3)ccc2O[C@H]1CN(C)Cc1ccc2c(c1)OCO2,.,.,.,.,.
CSC1=NSC2=NC(=O)/C(=C/c3coc4ccccc4c3=O)C(=N)N12,.,.,.,.,.
COC(=O)[C@H](Cc1ccccc1)N1C(=O)O[C@@H](Cc2ccccc2)[C@H]1/C=C/C1CC1,/,.,.,.,/
O=C(O)C1CCC(CNCc2ccccc2Cl)CC1 (centres undefined),.,.,.,.,/
COc1ccc(NC(=O)Nc2cccc3c2O[C@@H](CN(C)C(=O)NC2CCCCC2)[C@H](C)CN([C@H](C)CO)C3=O)cc1,49,.,.,.,.
C[C@@H]1CN([C@@H](C)CO)C(=O)c2cc(C#CC3CCCCC3)cnc2O[C@@H]1CN(C)S(=O)(=O)c1cccc(F)c1,.,.,18,.,.
CO[C@H]1CN(C)C(=O)c2cc(NC(=O)C3CCOCC3)ccc2OC[C@@H](C)N(Cc2cccnc2)C[C@H]1C,.,.,.,.,/
CO[C@H]1O[C@H](CO)[C@@H](OC(=O)Nc2cccc(F)c2)[C@H](OC(=O)Nc2ccccc2)[C@H]1OC(=O)Nc1ccccc1,/,.,.,.,/
Cc1noc(C)c1S(=O)(=O)N(C)C[C@@H]1OCCCC[C@@H](C)Oc2ccc(NC(=O)Nc3ccc(F)cc3)cc2C(=O)N([C@@H](C)CO)C[C@@H]1C,.,.,.,.,/
CCOc1ccc(C=NNc2ccc(S(=O)(=O)Nc3ccccc3C(=O)O)cc2[N+](=O)[O-])cc1,/,.,20.2,.,.
CC(C)CC#Cc1ccc2c(c1)O[C@H](CN(C)C(=O)C1CCCCC1)[C@H](C)CN([C@@H](C)CO)S2(=O)=O,.,.,22,.,.
CC(C)(CO)CNC(=O)CCc1nnc(CCCc2ccccc2)o1,.,.,.,43.4,/
COc1ccc2c3c(n(C)c2c1)[C@H](CO)N(C(=O)c1ccncc1)CC31CN(S(C)(=O)=O)C1,.,/,/,/,/
COc1ccc(NC(=O)N(C)C[C@H]2Oc3ccc(NC(=O)c4ccncc4)cc3CC(=O)N([C@H](C)CO)C[C@H]2C)cc1,41.7,.,.,.,.
SMILES,E-selectin induc,S100A4 MyoIIA,SIRT5 inh,FGF22 binding,miR-122 sensor
Cc1ccc(S(=O)(=O)Nc2ccc3c(c2)CC(=O)N([C@@H](C)CO)C[C@H](C)[C@H](CN(C)S(=O)(=O)c2c(C)noc2C)O3)cc1,.,.,.,.,.
C/C(=N\NC(=O)c1cccs1)c1c(O)cc(C)oc1=O,.,.,.,.,/
COc1ccc(NC(=O)N(C)C[C@@H]2Oc3ccc(NS(=O)(=O)c4ccc(C)cc4)cc3C(=O)N([C@@H](C)CO)C[C@H]2C)cc1,.,/,/,/,.
C[C@H]1CN([C@@H](C)CO)C(=O)c2cc(NC(=O)Nc3ccc(C(F)(F)F)cc3)ccc2O[C@H]1CN(C)Cc1ccccc1,.,.,.,.,.
CC(C)N(C[C@H]1N[C@H](CO)[C@@H]1c1ccc(C2=CCCC2)cc1)C(=O)CN(C)C,.,.,.,/,/
CCOC(=O)/C(=C/c1ccc(OC(=O)c2ccncc2)cc1)C(C)=O,/,.,.,44,/
C[C@H]1CN([C@@H](C)CO)C(=O)c2c(c3ccccc3n2C)-c2ccccc2CO[C@H]1CN(C)C(=O)Nc1ccccc1,.,.,.,.,/
COc1ccc(NC(=O)N2C[C@@H](O)COC[C@H]3O[C@H](CC(=O)N4CCCCC4)CC[C@@H]32)cc1,.,.,.,.,.
O=C(NC1CCS(=O)(=O)C1)c1cccc(S(=O)(=O)N2CCCC2)c1 (centres undefined),.,.,.,43.2,.
CCOc1ccc(NC(=O)CN(C)C(=O)C2CC(=O)N(CCc3ccc(OC)c(OC)c3)C2)cc1OCC (centres undefined),/,.,.,6.3,/
C[C@@H]1CN([C@H](C)CO)C(=O)c2cc(NS(=O)(=O)c3cn(C)cn3)ccc2O[C@@H]1CN(C)Cc1ccccc1,.,.,.,.,.
C[C@H](CO)N1C[C@H](C)[C@@H](CN(C)Cc2ccc(C(=O)Nc3ccccc3N)cc2)Oc2c(NS(=O)(=O)c3cccs3)cccc2C1=O,.,.,.,.,/
COc1ccc(NC(=O)c2noc(C(C)C)c2[N+](=O)[O-])cc1,/,.,/,.,.
CC(C)C#Cc1cnc2c(c1)C(=O)N([C@H](C)CO)C[C@@H](C)[C@H](CN(C)C(=O)C1CCC1)O2,.,.,.,.,.
CC(=O)c1cccc(OCC(=O)Nc2ccccc2N2CCOCC2)c1,.,.,.,.,93
O=C(c1ccccc1)C(O)(Cc1ccccc1)c1ccccc1 (centres undefined),.,.,.,.,168.3
CCOC(=O)c1cn(CC#N)c2cc(F)c(F)cc2c1=O,/,.,.,43,/
CC(C)(C)C(=O)Nc1sc2c(c1C(=O)Nc1ccccn1)CCCC2,.,.,18,.,.
C[C@H](CO)N1C[C@H](C)[C@H](CN(C)Cc2ccc(-c3ccccc3)cc2)Oc2c(NC(=O)C3CC3)cccc2C1=O,.,.,.,.,.
C[C@@H]1CN([C@H](C)CO)C(=O)Cc2cc(NC(=O)CCC(F)(F)F)ccc2O[C@H]1CN(C)S(=O)(=O)c1ccc(F)cc1,.,.,/,.,.
COc1ccc(S(=O)(=O)N2CCCCN3[C@H](C2)[C@@H](c2ccc(C#CC(C)C)cc2)[C@@H]3CO)cc1,.,.,16,.,.
COc1ccc2c3c(n(C)c2c1)[C@@H](CO)N(C(=O)C1CCOCC1)CC31CCN(C(=O)C2CC2)CC1,.,.,.,.,/
COc1ccc(CNC(=S)Nc2ccc(F)c(Cl)c2)cc1,.,.,.,1.7,/
Cn1nc(C(=O)N2CCOCC2)c([N+](=O)[O-])c1C(=O)N1CCOCC1,/,.,.,44.1,/
